Reference: ChEMBL document CHEMBL3352034, “Therapeutic potential of targeting the oncogenic SHP2 phosphatase” (J Med Chem, 2014)
Active and inactive are the calls of the source. The calls are words filed in the database; no cut-off is given here.

Assays:
[1] = molecular target: T1, Tyrosine-protein phosphatase non-receptor type 11 (Homo sapiens, UniProt Q06124); assay: Inhibition of SHP2 (unknown origin) using p-nitrophenyl phosphate substrate by microplate spectrophotometry
T1 sequence (Q06124 whole entry): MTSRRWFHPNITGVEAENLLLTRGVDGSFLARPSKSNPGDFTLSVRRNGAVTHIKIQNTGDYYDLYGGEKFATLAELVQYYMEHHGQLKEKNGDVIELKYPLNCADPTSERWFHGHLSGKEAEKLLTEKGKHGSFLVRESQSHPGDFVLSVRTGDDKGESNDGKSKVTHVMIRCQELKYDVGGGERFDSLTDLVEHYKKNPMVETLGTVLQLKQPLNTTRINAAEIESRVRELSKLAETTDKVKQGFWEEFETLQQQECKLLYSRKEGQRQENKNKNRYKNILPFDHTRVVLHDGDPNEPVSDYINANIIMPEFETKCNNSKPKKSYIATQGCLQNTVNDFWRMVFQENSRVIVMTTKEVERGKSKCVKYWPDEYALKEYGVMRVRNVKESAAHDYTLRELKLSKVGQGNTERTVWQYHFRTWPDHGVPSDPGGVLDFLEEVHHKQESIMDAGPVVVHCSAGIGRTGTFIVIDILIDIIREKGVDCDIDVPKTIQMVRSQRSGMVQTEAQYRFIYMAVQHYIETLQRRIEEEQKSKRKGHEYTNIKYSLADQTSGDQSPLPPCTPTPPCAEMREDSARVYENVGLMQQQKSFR

[2] = organism: Mus musculus; assay: Anticancer activity against mouse 32D cells bearing wild-type KIT assessed as ligand dependent growth inhibition at 1 to 5 uM measured after 6 hrs; format: functional, cell-based
In short: (§1)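 32D myeloid cells retrovirally transduced with WT KIT or KITD814V and sorted on EGFP. Starved 6–8 h in IMDM/0.2% BSA without serum or growth factors. Plated at 5×10^4 cells in triplicate in IMDM/10% FBS, with 10 ng/mL IL-3 for WT KIT and no growth factors for KITD814V, ± inhibitor. Cultured 48 h, pulsed 6 h with 1.0 μCi [3H]thymidine, CPM counted. Four independent experiments.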

[3] = organism: Mus musculus; assay: Anticancer activity against mouse 32D cells bearing KITD814V mutant assessed as ligand dependent growth inhibition at 5 uM measured after 6 hrs; format: functional, cell-based; details: in the assay text read “ligand independent” for “ligand dependent”; in short: as §1
[4] = molecular target: T2, Tyrosine-protein phosphatase non-receptor type 11 (Homo sapiens) (UniProt Q06124); assay: Inhibition of SHP2 dephosphorylation activity in human NCI-H1975 cells assessed as increase in paxillin (pY118) phosphorylation at 2 uM after 60 mins by immunoblot analysis; format: cell-based; set-up: Activity: scale not given: the % may be the effect or the level left
T2 sequence (whole entry): T1 sequence (Q06124 whole entry)
In short: (§2)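 H1975 cells serum-starved overnight, treated with vehicle or compound for 3 h, then left unstimulated or stimulated with 5 ng/mL EGF for 60 min. Lysates resolved by SDS-PAGE and immunoblotted for paxillin pY118 and phospho-Erk1/2.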

[5] = tested on: NCI-H1975; assay: Anticancer activity against human NCI-H1975 cells after 2 days by MTT assay; format: functional, cell-based
In short: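 H1975 NSCLC cells in RPMI-1640 with 10% FBS at 37 °C, 5% CO2. 3×10^3 cells/well, treated 2 days in RPMI-1640 with 0.5% FBS. MTT at 50 μg/mL for 3–4 h, formazan dissolved in DMSO, OD read at 540 nm. Media-only wells used for background. IC50 from dose–response.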

[6] = molecular target: T2, Tyrosine-protein phosphatase non-receptor type 11 (Homo sapiens); assay: Inhibition of SHP2 in human SKBR3 cells assessed as inhibition of total Erk1/2 phosphorylation level at 1 to 10 uM measured after 4 days by matrigel assay; format: cell-based; details: SK-BR-3
In short: (§3)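 SKBR3 cells grown in Matrigel with vehicle or compound (1 to 10 μM), three dishes per condition. After 4 days cells recovered from Matrigel and lysed in PLC buffer with protease inhibitors. Total and phospho Erk1/2 and Akt detected by SDS-PAGE immunoblot.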

[7] = molecular target: Mast/stem cell growth factor receptor Kit (Homo sapiens) (UniProt P10721); assay: Inhibition of KIT D814V mutant (unknown origin) expressed in serum starved mouse 32D cells assessed as inhibition of Akt activation at 1 to 5 uM measured after 2 hrs by immunoblot analysis; format: cell-based
Mast/stem cell growth factor receptor Kit (Homo sapiens), sequence (P10721 whole entry): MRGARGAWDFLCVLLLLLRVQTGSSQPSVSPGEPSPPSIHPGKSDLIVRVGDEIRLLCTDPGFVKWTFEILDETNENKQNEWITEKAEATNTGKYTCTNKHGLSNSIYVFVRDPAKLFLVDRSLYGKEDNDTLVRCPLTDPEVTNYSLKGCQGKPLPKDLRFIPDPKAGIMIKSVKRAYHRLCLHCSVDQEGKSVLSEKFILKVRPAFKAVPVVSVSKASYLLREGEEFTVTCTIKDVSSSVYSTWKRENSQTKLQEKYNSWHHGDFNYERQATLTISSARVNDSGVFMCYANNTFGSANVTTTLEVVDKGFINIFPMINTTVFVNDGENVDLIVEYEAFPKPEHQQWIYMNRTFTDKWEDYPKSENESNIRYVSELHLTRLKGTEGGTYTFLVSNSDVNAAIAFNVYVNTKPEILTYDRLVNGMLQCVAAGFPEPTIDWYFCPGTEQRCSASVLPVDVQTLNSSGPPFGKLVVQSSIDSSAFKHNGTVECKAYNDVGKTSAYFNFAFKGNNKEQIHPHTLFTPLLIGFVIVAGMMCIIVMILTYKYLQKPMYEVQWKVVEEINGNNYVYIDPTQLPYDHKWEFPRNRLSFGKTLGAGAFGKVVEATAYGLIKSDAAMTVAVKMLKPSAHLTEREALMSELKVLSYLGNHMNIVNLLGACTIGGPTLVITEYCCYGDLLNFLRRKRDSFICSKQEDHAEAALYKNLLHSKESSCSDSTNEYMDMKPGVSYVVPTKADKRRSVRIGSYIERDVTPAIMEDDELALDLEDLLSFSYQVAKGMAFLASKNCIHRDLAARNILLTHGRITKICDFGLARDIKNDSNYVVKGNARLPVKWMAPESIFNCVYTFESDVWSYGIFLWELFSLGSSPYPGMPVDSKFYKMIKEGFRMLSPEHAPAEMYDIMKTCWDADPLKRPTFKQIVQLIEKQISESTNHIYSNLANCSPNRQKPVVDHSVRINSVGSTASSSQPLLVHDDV
In short: (§4)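 Sorted 32D cells expressing WT KIT or KITD814V, starved of serum and growth factors for 6 h. Treated with compound for 2 h, then lysed in NP-40 buffer with phosphatase and protease inhibitors. Equal protein amounts immunoblotted for phospho and total Akt and Erk1/2, ECL detection. Two independent experiments.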

[8] = tested on: Bone marrow cell; assay: Reduction in growth of C57BL/6 mouse Bone marrow cell bearing KITD814V mutant at 5 uM after 6 hrs; format: functional, cell-based
[9] = tested on: NCI-H1975; assay: Effect on PMA-induced Erk1/2 phosphorylation in human NCI-H1975 cells at 0.5 to 2 uM after 30 mins by immunoblot analysis; format: functional, cell-based
[10] = molecular target: T2, Tyrosine-protein phosphatase non-receptor type 11 (Homo sapiens); assay: Inhibition of SHP2 in human NCI-H1975 cells assessed as reduction in EGF-induced Erk1/2 phosphorylation after 60 mins by immunoblot analysis; format: cell-based; in short: as §2
[11] = molecular target: Mast/stem cell growth factor receptor Kit (Homo sapiens) (UniProt P10721); assay: Inhibition of KIT D814V mutant (unknown origin) expressed in serum starved mouse 32D cells assessed as inhibition of total Erk1/2 activation at 1 to 5 uM measured after 2 hrs by immunoblot analysis; format: cell-based; in short: as §4
[12] = molecular target: T2, Tyrosine-protein phosphatase non-receptor type 11 (Homo sapiens); assay: Inhibition of SHP2 in human SKBR3 cells assessed as inhibition of total Akt phosphorylation level at 1 to 10 uM measured after 4 days by matrigel assay; format: cell-based; details: SK-BR-3; in short: as §3
[13] = molecular target: T2, Tyrosine-protein phosphatase non-receptor type 11 (Homo sapiens); assay: Inhibition of SHP2 in human NCI-H1975 cells assessed as reduction in EGF-induced Erk1/2 phosphorylation at 2 uM after 60 mins by immunoblot analysis; format: cell-based; in short: as §2
[14] = molecular target: Mast/stem cell growth factor receptor Kit (Homo sapiens) (UniProt P10721); assay: Effect on wild type KIT (unknown origin) expressed in serum starved mouse 32D cells assessed as effect on Erk1/2 activation at 1 to 5 uM measured after 2 hrs by immunoblot analysis; format: cell-based; in short: as §4
[15] = molecular target: T2, Tyrosine-protein phosphatase non-receptor type 11 (Homo sapiens); assay: Inhibition of SHP2 dephosphorylation activity in human NCI-H1975 cells assessed as increase in paxillin (pY118) phosphorylation after 60 mins by immunoblot analysis; format: cell-based; in short: as §2
[16] = organism: Mus musculus; assay: Anticancer activity against mouse 32D cells bearing KITD814V mutant assessed as ligand dependent growth inhibition at 1 uM measured after 6 hrs; format: functional, cell-based; details: in the assay text read “ligand independent” for “ligand dependent”; in short: as §1
[17] = tested on: Bone marrow cell; assay: Reduction in growth of C57BL/6 mouse Bone marrow cell bearing KITD814V mutant at 1 uM after 6 hrs; format: functional, cell-based
[18] = molecular target: T2, Tyrosine-protein phosphatase non-receptor type 11 (Homo sapiens); assay: Inhibition of SHP2 in human NCI-H1975 cells assessed as reduction in EGF-induced Erk1/2 phosphorylation after 60 mins by immunoblot analysis in presence of SHP2 siRNA; format: cell-based
In short: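 H1975 cells transfected with SHP2 or scrambled siRNA using Lipofectamine 2000 for 6 h, then recovered in RPMI1640 with 10% FBS. Serum-starved overnight, treated with compound for 3 h, stimulated with 5 ng/mL EGF for 60 min. Phospho-Erk1/2 measured by immunoblot.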

[19] = tested on: SK-BR-3; assay: Anticancer activity against human SKBR3 cells assessed as growth inhibition at 3 uM measured within 24 hrs by matrigel assay; format: functional, cell-based
In short: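 About 300000 SKBR3 cells seeded into 150 μL growth factor reduced Matrigel. Three dishes per condition received medium containing DMSO vehicle or compound. Colonies imaged every 24 h under a stereo microscope. Cross-sectional area of individual colonies measured from the images.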

[20] = molecular target: Receptor-type tyrosine-protein phosphatase epsilon (Homo sapiens, UniProt P23469); assay: Inhibition of PTPepsilon (unknown origin)
Receptor-type tyrosine-protein phosphatase epsilon, sequence (P23469 whole entry): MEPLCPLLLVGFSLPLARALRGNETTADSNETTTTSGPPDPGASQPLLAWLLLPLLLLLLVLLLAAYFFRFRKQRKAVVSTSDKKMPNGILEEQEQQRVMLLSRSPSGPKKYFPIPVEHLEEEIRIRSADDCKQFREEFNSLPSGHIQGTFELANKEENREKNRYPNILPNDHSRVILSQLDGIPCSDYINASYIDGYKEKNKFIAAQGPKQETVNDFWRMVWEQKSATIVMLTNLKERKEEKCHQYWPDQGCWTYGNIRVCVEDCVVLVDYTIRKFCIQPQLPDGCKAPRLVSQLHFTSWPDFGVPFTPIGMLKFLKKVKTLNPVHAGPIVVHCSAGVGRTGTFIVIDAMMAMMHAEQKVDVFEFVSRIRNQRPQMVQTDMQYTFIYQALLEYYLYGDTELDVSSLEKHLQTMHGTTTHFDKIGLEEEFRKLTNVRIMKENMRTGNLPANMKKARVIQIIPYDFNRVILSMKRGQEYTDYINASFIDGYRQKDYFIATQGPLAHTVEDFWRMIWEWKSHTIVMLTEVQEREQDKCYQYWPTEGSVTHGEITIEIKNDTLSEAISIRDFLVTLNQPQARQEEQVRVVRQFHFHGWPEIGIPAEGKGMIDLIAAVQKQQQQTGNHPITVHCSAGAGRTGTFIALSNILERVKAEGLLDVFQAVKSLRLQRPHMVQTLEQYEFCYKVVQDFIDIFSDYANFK

[21] = molecular target: Receptor-type tyrosine-protein phosphatase alpha (Homo sapiens, UniProt P18433); assay: Inhibition of PTPalpha (unknown origin)
Receptor-type tyrosine-protein phosphatase alpha, sequence (P18433 whole entry): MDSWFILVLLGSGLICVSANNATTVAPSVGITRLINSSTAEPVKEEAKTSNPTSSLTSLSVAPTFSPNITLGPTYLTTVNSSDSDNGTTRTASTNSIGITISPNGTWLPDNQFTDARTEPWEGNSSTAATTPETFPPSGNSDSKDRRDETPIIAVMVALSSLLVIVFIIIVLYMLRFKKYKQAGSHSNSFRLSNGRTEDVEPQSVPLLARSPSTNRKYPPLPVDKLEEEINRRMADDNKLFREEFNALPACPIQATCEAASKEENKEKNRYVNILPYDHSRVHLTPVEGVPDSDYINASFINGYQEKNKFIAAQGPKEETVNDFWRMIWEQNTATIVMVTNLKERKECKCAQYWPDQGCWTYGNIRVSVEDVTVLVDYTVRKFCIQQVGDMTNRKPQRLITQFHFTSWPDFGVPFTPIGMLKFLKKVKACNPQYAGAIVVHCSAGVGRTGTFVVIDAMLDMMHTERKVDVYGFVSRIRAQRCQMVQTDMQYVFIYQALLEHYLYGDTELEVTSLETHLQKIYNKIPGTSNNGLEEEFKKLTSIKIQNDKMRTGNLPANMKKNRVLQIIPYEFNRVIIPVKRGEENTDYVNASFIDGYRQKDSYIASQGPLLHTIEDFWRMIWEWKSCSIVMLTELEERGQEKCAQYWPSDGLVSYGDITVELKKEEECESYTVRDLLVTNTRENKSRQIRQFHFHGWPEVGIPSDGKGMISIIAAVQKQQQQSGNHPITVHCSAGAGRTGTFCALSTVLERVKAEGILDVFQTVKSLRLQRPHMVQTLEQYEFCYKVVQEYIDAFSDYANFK

[22] = molecular target: Mast/stem cell growth factor receptor Kit (Homo sapiens) (UniProt P10721); assay: Effect on wild type KIT (unknown origin) expressed in serum starved mouse 32D cells assessed as effect on Akt activation at 1 to 5 uM measured after 2 hrs by immunoblot analysis; format: cell-based; in short: as §4

**Q.** How did the IC50 [1] turn out when CCCN(CC1CC1)C(=O)CCC(=O)Nc1cccc(-c2c(I)c3cc(C(=O)O)c(O)cc3n2C)c1 was run?
**A.** The IC50 was > 20 µM.

**Q.** Cn1c(-c2ccccc2)c(-c2cn(CCC(=O)Nc3ccc(-c4ccccc4)cc3)nn2)c2cc(C(=O)O)c(O)cc21 was tested. Which inhibition [2] did it give?
**A.** The inhibition was “inactive”.

**Q.** And the inhibition [3]?
**A.** Its inhibition is “Active”.

**Q.** For Cn1c(-c2cccc(NC(=O)C(=O)Nc3ccc(-c4ccsc4)cc3)c2)c(I)c2cc(C(=O)O)c(O)cc21, which Activity [4] is on record?
**A.** Its Activity is 30%.

**Q.** What about the inhibition [5] of the same molecule?
**A.** The inhibition was “Dose-dependent effect”.

**Q.** And the IC50 ([5]; NCI-H1975, 48 h)?
**A.** Its IC50 is 0.17 µM.

**Q.** And the inhibition [6]?
**A.** Its inhibition is “Active”.

**Q.** And the inhibition [2]?
**A.** The inhibition was “inactive”.

**Q.** What about the inhibition [7] of the same molecule?
**A.** Its inhibition is “Dose-dependent effect”.

**Q.** And the inhibition [8]?
**A.** The inhibition was “Active”.

**Q.** And the Activity [9]?
**A.** Its Activity is “inactive”.

**Q.** What about the inhibition [10] of the same molecule?
**A.** The inhibition was “Dose-dependent effect”.

**Q.** What about the inhibition [11] of the same molecule?
**A.** The inhibition was “Dose-dependent effect”.

**Q.** And the inhibition [12]?
**A.** The inhibition was “Active”.

**Q.** What about the inhibition [13] of the same molecule?
**A.** The inhibition was 40%.

**Q.** What about the inhibition [14] of the same molecule?
**A.** Its inhibition is “inactive”.

**Q.** What about the inhibition [15] of the same molecule?
**A.** Its inhibition is “Dose-dependent effect”.

**Q.** What about the inhibition [16] of the same molecule?
**A.** Its inhibition is “Active”.

**Q.** What about the inhibition [3] of the same molecule?
**A.** Its inhibition is “Active”.

**Q.** And the inhibition [17]?
**A.** Its inhibition is “Active”.

**Q.** And the inhibition [18]?
**A.** Its inhibition is “inactive”.

**Q.** And the inhibition [19]?
**A.** Its inhibition is “Active”.

**Q.** And the IC50 [20]?
**A.** The IC50 was > 20 µM.

**Q.** What about the IC50 [21] of the same molecule?
**A.** The IC50 was > 100 µM.

**Q.** What about the inhibition [22] of the same molecule?
**A.** Its inhibition is “inactive”.

**Q.** How did the inhibition [4] turn out when Cn1c(-c2cccc(NC(=O)C(=O)O)c2)c(I)c2cc(C(=O)O)c(O)cc21 was run?
**A.** The inhibition was “inactive”.

**Q.** And the inhibition [13]?
**A.** The inhibition was “inactive”.
